Like-named read-outs stand apart in the source and are kept apart here.
Legend:
[1] = tested on: P. falciparum TM4/8.2 (wild type PfDHFR); test: In vitro antimalarial activity, 3H-hypoxanthine incorporation, TM4/8.2; format: cell-based; details: Plasmodium falciparum
HsDHFR = molecular target: T1, HsDHFR (Homo sapiens, UniProt P00374); test: biochemical
T1 sequence (P00374 1-187): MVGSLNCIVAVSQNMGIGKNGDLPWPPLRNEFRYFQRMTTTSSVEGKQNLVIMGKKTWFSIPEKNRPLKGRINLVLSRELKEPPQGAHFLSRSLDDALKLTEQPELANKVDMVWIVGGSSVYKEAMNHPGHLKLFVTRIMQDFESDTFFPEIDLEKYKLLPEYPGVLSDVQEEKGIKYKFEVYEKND

PfDHFR-QM = PfDHFR-QM (Plasmodium falciparum, UniProt P13922, I164L/N51I); test: DHFR enzyme inhibition assay, quadruple mutant; format: biochemical
[2] = tested on: P. falciparum V1/S (QM PfDHFR); test: In vitro antimalarial activity, 3H-hypoxanthine incorporation, V1S; format: cell-based; details: Plasmodium falciparum, read-out: IC50 PfV1S
In short: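 P. falciparum V1/S (quadruple-mutant PfDHFR, chloroquine-resistant) grown in human erythrocytes at 37 °C under 3% CO2. Medium was RPMI 1640 with 25 mM HEPES, 0.2% NaHCO3, 40 µg/mL gentamicin and 8% human serum. Activity was measured by ³H-hypoxanthine incorporation.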

PfDHFR-WT = PfDHFR-WT (Plasmodium falciparum, UniProt P13922, N108S/R59C); test: DHFR enzyme inhibition assay, wild type; format: biochemical
KB cells = test: Cytotoxicity, sulforhodamine B staining, KB; format: cell-based; details: Homo sapiens, read-out: IC50 KB
[3] = read-out: IC50 PfTM4/8.2, WT P. falciparum, drug sensitive strain

SMILES	IC50 ([1]; read-out: IC50 PfTM4/8.2)	Ki (HsDHFR)	Ki (PfDHFR-QM)	IC50 [2]	Ki (PfDHFR-WT)	IC50 (KB cells)	IC50 [1, 3]
COc1ccccc1CCNCc1c(N)nc(N)nc1-c1ccccc1 [7 a, 6‐Phenyl‐5‐{[(2‐methoxyphenethyl)amino]methyl}pyrimidine‐2,4‐diamine]	27 ± 3 µM	> 500 µM	0.208 ± 0.003 µM	54 ± 2 µM	0.243 ± 0.021 µM	> 100 µM	
COc1cccc(CCNCc2c(N)nc(N)nc2-c2ccccc2)c1 [7 b, 6‐Phenyl‐5‐{[(3‐methoxyphenethyl)amino]methyl}pyrimidine‐2,4‐diamine]	27 ± 4 µM	> 500 µM	0.074 ± 0.001 µM	48 ± 1 µM	0.107 ± 0.003 µM	> 100 µM	
COc1ccc(CCNCc2c(N)nc(N)nc2-c2ccccc2)cc1 [7 c, 6‐Phenyl‐5‐{[(4‐methoxyphenethyl)amino]methyl}pyrimidine‐2,4‐diamine]	28 ± 5 µM	> 500 µM	0.069 ± 0.005 µM	34 ± 2 µM	0.086 ± 0.013 µM	> 100 µM	
COc1ccccc1CCNCc1c(N)nc(N)nc1C1CC1 [7 d, 6‐Cyclopropyl‐5‐{[(2‐methoxyphenethyl)amino]methyl}pyrimidine‐2,4‐diamine]		1.59 ± 0.029 µM	0.031 ± 0.002 µM	35 ± 4 µM	0.015 ± 0.001 µM	> 100 µM	25 ± 1 µM
COc1cccc(CCNCc2c(N)nc(N)nc2C2CC2)c1 [7 e, 6‐Cyclopropyl‐5‐{[(3‐methoxyphenethyl)amino]methyl}pyrimidine‐2,4‐diamine]		1.04 ± 0.034 µM	0.026 ± 0.0005 µM	13 ± 1 µM	0.0044 ± 0.0002 µM	74 ± 4 µM	4.2 ± 0.2 µM
COc1ccc(CCNCc2c(N)nc(N)nc2C2CC2)cc1 [7 f, 6‐Cyclopropyl‐5‐{[(4‐methoxyphenethyl)amino]methyl}pyrimidine‐2,4‐diamine]		0.647 ± 0.006 µM	0.029 ± 0.0006 µM	15 ± 3 µM	0.0035 ± 0.0004 µM	72 ± 1 µM	3.5 ± 0.2 µM
Nc1nc(N)c(CNCCc2ccccc2F)c(C2CC2)n1 [7 g, 6‐Cyclopropyl‐5‐{[(2‐fluorophenethyl)amino]methyl}pyrimidine‐2,4‐diamine]		0.205 ± 0.001 µM	0.031 ± 0.002 µM	25 ± 2 µM	0.0082 ± 0.0003 µM	> 100 µM	12 ± 5 µM
Nc1nc(N)c(CNCCc2cccc(F)c2)c(C2CC2)n1 [7 h, 6‐Cyclopropyl‐5‐{[(3‐fluorophenethyl)amino]methyl}pyrimidine‐2,4‐diamine]		0.458 ± 0.031 µM	0.026 ± 0.002 µM	20 ± 2 µM	0.01 ± 0.0003 µM	> 100 µM	4.2 ± 0.3 µM
Nc1nc(N)c(CNCCc2ccc(F)cc2)c(C2CC2)n1 [7 i, 6‐Cyclopropyl‐5‐{[(4‐fluorophenethyl)amino]methyl}pyrimidine‐2,4‐diamine]		0.212 ± 0.012 µM	0.035 ± 0.002 µM	48 ± 5 µM	0.0057 ± 0.0005 µM	> 100 µM	23 ± 3 µM
Nc1nc(N)c(CNCCc2ccccc2Cl)c(C2CC2)n1 [7 j, 6‐Cyclopropyl‐5‐{[(2‐chlorophenethyl)amino]methyl}pyrimidine‐2,4‐diamine]		0.304 ± 0.016 µM	0.023 ± 0.0006 µM	17 ± 3 µM	0.0093 ± 0.0005 µM	83 ± 7 µM	0.4 ± 0.01 µM
Nc1nc(N)c(CNCCc2cccc(Cl)c2)c(C2CC2)n1 [7 k, 6‐Cyclopropyl‐5‐{[(3‐chlorophenethyl)amino]methyl}pyrimidine‐2,4‐diamine]		0.345 ± 0.007 µM	0.02 ± 0.0009 µM	14 ± 4 µM	0.0025 ± 0.0001 µM	82 ± 13 µM	4.2 ± 0.9 µM
Nc1nc(N)c(CNCCc2ccc(Cl)cc2)c(C2CC2)n1 [7 l, 6‐Cyclopropyl‐5‐{[(4‐chlorophenethyl)amino]methyl}pyrimidine‐2,4‐diamine]		0.142 ± 0.006 µM	0.027 ± 0.0001 µM	18 ± 3 µM	0.0025 ± 0.0002 µM	70 ± 0.5 µM	5 ± 0.6 µM
Nc1nc(N)c(CNCCc2ccc(Cl)cc2Cl)c(C2CC2)n1 [7 m, 6‐Cyclopropyl‐5‐{[(2,4‐dichlorophenethyl)amino]methyl}pyrimidine‐2,4‐diamine]		0.131 ± 0.005 µM		6.3 ± 1.2 µM	0.002 ± 3e-05 µM	66 ± 2 µM	3.6 ± 0.2 µM
Nc1nc(N)c(CNCCc2ccc(Cl)c(Cl)c2)c(C2CC2)n1 [7 n, 6‐Cyclopropyl‐5‐{[(3,4‐dichlorophenethyl)amino]methyl}pyrimidine‐2,4‐diamine]		0.202 ± 0.006 µM	0.013 ± 4e-05 µM	4.4 ± 0.1 µM	0.0013 ± 6e-05 µM	23 ± 0.5 µM	3.3 ± 0.1 µM
COc1ccccc1CCNCc1c(N)nc(N)nc1C1CCCCC1 [7 o, 6‐Cyclohexyl‐5‐{[(2‐methoxyphenethyl)amino]methyl}pyrimidine‐2,4‐diamine]	3.7 ± 0.3 µM	> 500 µM	0.126 ± 0.009 µM	9.4 ± 1.9 µM	0.128 ± 0.009 µM	22 ± 0.3 µM	
COc1cccc(CCNCc2c(N)nc(N)nc2C2CCCCC2)c1 [7 p, 6‐Cyclohexyl‐5‐{[(3‐methoxyphenethyl)amino]methyl}pyrimidine‐2,4‐diamine]	3.5 ± 0.2 µM	> 500 µM	0.056 ± 0.002 µM	4.1 ± 0.3 µM	0.031 ± 0.005 µM	23 ± 0.3 µM	
COc1ccc(CCNCc2c(N)nc(N)nc2C2CCCCC2)cc1 [7 q, 6‐Cyclohexyl‐5‐{[(4‐methoxyphenethyl)amino]methyl}pyrimidine‐2,4‐diamine]	1.8 ± 0.1 µM	> 500 µM	0.055 ± 0.002 µM	3.7 ± 0.2 µM	0.032 ± 0.001 µM	23 ± 0.2 µM	
Nc1nc(N)c(CNCCc2ccccc2F)c(C2CCCCC2)n1 [7 r, 6‐Cyclohexyl‐5‐{[(2‐fluorophenethyl)amino]methyl}pyrimidine‐2,4‐diamine]	4.1 ± 0.7 µM	> 500 µM	0.083 ± 0.001 µM	16 ± 2 µM	0.061 ± 0.0015 µM	48 ± 14 µM	
Nc1nc(N)c(CNCCc2cccc(F)c2)c(C2CCCCC2)n1 [7 s, 6‐Cyclohexyl‐5‐{[(3‐fluorophenethyl)amino]methyl}pyrimidine‐2,4‐diamine]	3 ± 0.4 µM	> 500 µM	0.074 ± 0.002 µM	11 ± 2 µM	0.076 ± 0.005 µM	62 ± 3 µM	
Nc1nc(N)c(CNCCc2ccc(F)cc2)c(C2CCCCC2)n1 [7 t, 6‐Cyclohexyl‐5‐{[(4‐fluorophenethyl)amino]methyl}pyrimidine‐2,4‐diamine]	2.2 ± 0.1 µM	> 250 µM	0.136 ± 0.007 µM	7 ± 2 µM	0.08 ± 0.009 µM	56 ± 5 µM	
Nc1nc(N)c(CNCCc2ccccc2Cl)c(C2CCCCC2)n1 [7 u, 6‐Cyclohexyl‐5‐{[(2‐chlorophenethyl)amino]methyl}pyrimidine‐2,4‐diamine]	3.3 ± 0.3 µM	> 250 µM	0.038 ± 0.001 µM	16 ± 1 µM	0.022 ± 0.002 µM	22 ± 0.05 µM	
Nc1nc(N)c(CNCCc2cccc(Cl)c2)c(C2CCCCC2)n1 [7 v, 6‐Cyclohexyl‐5‐{[(3‐chlorophenethyl)amino]methyl}pyrimidine‐2,4‐diamine]	3.1 ± 0.4 µM	> 250 µM	0.036 ± 0.004 µM	4 ± 0.2 µM	0.025 ± 0.001 µM	23 ± 0.2 µM	
Nc1nc(N)c(CNCCc2ccc(Cl)cc2)c(C2CCCCC2)n1 [7 w, 6‐Cyclohexyl‐5‐{[(4‐chlorophenethyl)amino]methyl}pyrimidine‐2,4‐diamine]	3.1 ± 0.2 µM	> 500 µM	0.06 ± 0.001 µM	4.5 ± 0.3 µM		23 ± 0.2 µM	
Nc1nc(N)c(CNCCc2ccc(Cl)cc2Cl)c(C2CCCCC2)n1 [7 x, 6‐Cyclohexyl‐5‐{[(2,4‐dichlorophenethyl)amino]methyl}pyrimidine‐2,4‐diamine]	2.5 ± 0.4 µM	> 250 µM	0.123 ± 0.008 µM	4.9 ± 0.3 µM	0.007 ± 0.0003 µM	62 ± 3 µM	
Nc1nc(N)c(CNCCc2ccc(Cl)c(Cl)c2)c(C2CCCCC2)n1 [7 y, 6‐Cyclohexyl‐5‐{[(3,4‐dichlorophenethyl)amino]methyl}pyrimidine‐2,4‐diamine]	3.5 ± 0.3 µM	> 250 µM	0.028 ± 0.003 µM	4 ± 0.3 µM	0.009 ± 0.0007 µM	22 ± 0.1 µM	
CC1(C)N=C(N)N=C(N)N1c1ccc(Cl)cc1 [CYC, cycloguanil, reference compound]	0.03 ± 0.005 µM		0.42 ± 0.13 µM	92 ± 6 µM		> 100 µM	
CCc1nc(N)nc(N)c1-c1ccc(Cl)cc1 [PYR, pyrimethamine, reference compound]	0.05 ± 0.007 µM			> 100 µM		60 ± 26 µM	0.053 µM
